A word on the MIC: it is the lowest concentration that inhibits growth of the organism. The term IC50 denotes the midpoint of a concentration-inhibition curve. Low values mean higher potency, high ones lower potency.

≈ marks a conversion by molar mass, not a printed value. A value given as a limit tells only on which side of the number the result lay.

This is an account of results in ChEMBL document CHEMBL1142671, “Chiral DNA gyrase inhibitors. 3. Probing the chiral preference of the active site of DNA gyrase. Synthesis of 10-fluoro-6-methyl-6,7-dihydro-9-piperazinyl- 2H-benzo[a]quinolizin-20-one-3-carboxylic acid analogues” (J Med Chem, 2005).

One test concerns Micrococcus luteus. As to the kind of experiment: In vitro minimum inhibitory concentration against Micrococcus luteus 9341 was determined. The test is classed as functional. The method, boiled down:
(§1)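 Two-fold agar dilution series; MIC taken as the average of triplicate runs. Tested against intact Gram-positive and Gram-negative bacteria.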

The next test deals with Pseudomonas aeruginosa. The experiment in a line: In vitro minimum inhibitory concentration against Pseudomonas aeruginosa was determined. The test is classed as functional. The method, boiled down:
as §1

Test [1] deals with Escherichia coli. As to the kind of experiment: In vitro minimum inhibitory concentration against Escherichia coli SS was determined. The test is classed as functional. The method, boiled down:
as §1

In the next test the target is DNA gyrase (Escherichia coli, UniProt P0AES4+P0AES6). As to the kind of experiment: In vitro inhibitory concentration against DNA gyrase from Escherichia coli H560. It counts as protein-complex assay. The method, boiled down:
(§2)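 Purified DNA gyrase, isolated from Escherichia coli H560 or Micrococcus luteus; IC50 in µg/mL, averaged over triplicate runs.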

The subject of test [2] is Escherichia coli. As to the kind of experiment: In vitro minimum inhibitory concentration against Escherichia coli KNK 437 was determined. It counts as functional. The method, boiled down: as §1
Test [3] relates to Escherichia coli. As to the kind of experiment: In vitro minimum inhibitory concentration against Escherichia coli Juhl was determined. The test is classed as functional. The method, boiled down:
as §1

Test [4] has as its system Escherichia coli. As to the kind of experiment: In vitro minimum inhibitory concentration against Escherichia coli H560 was determined. The test is classed as functional. The method, boiled down: as §1
A further test concerns Staphylococcus aureus. As to the kind of experiment: In vitro minimum inhibitory concentration against Staphylococcus aureus ATCC 6538P was determined. It counts as functional. The method, boiled down: as §1
Test [5] is described as follows: In vitro minimum inhibitory concentration against […] faecium ATCC 8043 was determined. The test is classed as functional. The method, boiled down: as §1
In another test the target is Nucleic Acid. As to the kind of experiment: In vitro inhibitory concentration against DNA gyrase from Micrococcus luteus […]. The test is classed as nucleic-acid assay. The method, boiled down: as §2

For the compound `C[C@H]1Cc2ccccc2-c2cc(=O)c(C(=O)O)cn21`, the minimum inhibitory concentration (MIC) in the test on Micrococcus luteus was over 100 µg/mL; in the test with Pseudomonas aeruginosa, 50 µg/mL (≈ 196 µM); in the test on Escherichia coli [1], 1.56 µg/mL (≈ 6.11 µM); in the test with Escherichia coli [2], over 100 µg/mL; in the test on Escherichia coli [3], 25 µg/mL (≈ 97.9 µM); against Escherichia coli [4], 25 µg/mL (≈ 97.9 µM). The MIC in the test with Staphylococcus aureus is 50 µg/mL (≈ 196 µM); in test [5], over 100 µg/mL. In addition, the IC50 is 78.3 µM against DNA gyrase and over 250 µg/mL against Nucleic Acid.
For `O=C(O)c1cn(C2CC2)c2cc(N3CCNCC3)c(F)cc2c1=O` [CIPROFLOXACIN], the MIC came to 1.56 µg/mL (≈ 4.71 µM) with Micrococcus luteus; 0.05 µg/mL (≈ 0.151 µM) in the test with Pseudomonas aeruginosa; 0.005 µg/mL (≈ 0.0151 µM) in the test with Escherichia coli [1]; 0.2 µg/mL (≈ 0.604 µM) in the test with Staphylococcus aureus; 0.78 µg/mL (≈ 2.35 µM) in test [5].
Take `CC1Cc2cc(N3CCNCC3)c(F)cc2-c2cc(=O)c(C(=O)O)cn21` (stereo not given): the minimum inhibitory concentration (MIC) against Pseudomonas aeruginosa came to 50 µg/mL (≈ 140 µM); in the test with Escherichia coli [2], 0.2 µg/mL (≈ 0.56 µM); in the test on Escherichia coli [3] it was 50 µg/mL (≈ 140 µM); in the test with Staphylococcus aureus, 25 µg/mL (≈ 70 µM). This compound also had an IC50 against DNA gyrase of 83.9 µM.
`C[C@@H]1Cc2ccccc2-c2cc(=O)c(C(=O)O)cn21`: the minimal inhibitory concentration (MIC) in the test on Micrococcus luteus is 100 µg/mL (≈ 392 µM); in the test on Pseudomonas aeruginosa it was 100 µg/mL (≈ 392 µM); in the test on Escherichia coli [1] it was 6.25 µg/mL (≈ 24.5 µM); against Escherichia coli [2], over 100 µg/mL; in the test on Escherichia coli [3] it was 25 µg/mL (≈ 97.9 µM); in the test on Escherichia coli [4] it was 50 µg/mL (≈ 196 µM). In addition, the minimal inhibitory concentration (MIC) is 25 µg/mL (≈ 97.9 µM) with Staphylococcus aureus and over 100 µg/mL in [5]. Also, the 50% inhibitory concentration (IC50) is 125 µM at DNA gyrase and over 250 µg/mL at Nucleic Acid.
